# Measurements of several laboratories.
# Compare with care: the assays were run in different laboratories.
# Medium: plasma
Compound,assay,test system,conditions,quantity,value
CCc1cc(OC)c2nccc(N3CCc4c(cc(Cn5ccnc5)cc4-c4cn(C)nc4C(F)(F)F)C3=O)c2c1,,male Sprague-Dawley rat,"oral, 50 mg/kg",MRT(0-inf),2.7 h
Oc1c(Br)cc(Cl)c2cccnc12,,Sprague-Dawley rat,"oral, 20 mg/kg",MRT,6.8 h
COc1ccc(C(C)=O)c(O)c1,,male Sprague-Dawley rat,"oral, 100 mg/kg",MRT(0-t),3.83 h
CCOC(=O)[C@@]12C[C@@H]1[C@@H](n1ccc3c(NC)nc(C#Cc4ccc(Cl)s4)nc31)[C@H](O)[C@@H]2O,,male Sprague-Dawley rat,"oral, 3 mg/kg",MRT(0-t),2.44 h
O=C(Nc1cc(F)c(F)c(F)c1)c1ccc(F)c(S(=O)(=O)NCc2cccc(B(O)O)c2)c1,,male Sprague-Dawley rat,"oral, 20 mg/kg",MRT(0-inf),1.25 h
O=C(O)/C=C/c1ccc(O)c(O)c1,HPLC,Wistar rat,oral,MRT,0.69 h
C#Cc1cccc(Nc2ncnc3cc(OCCOC)c(OCCOC)cc23)c1,,male Sprague-Dawley rat,"oral, 12 mg/kg, single dose",MRT(0-t),5.07 h
N#Cc1ccc(Nc2nc(N)cc(Oc3c(F)cc(-c4ccc(C#N)cc4)cc3F)n2)cc1,,Sprague-Dawley rat,"intravenous, 1 mg/kg",MRT(0-inf),1.56 h
CCc1nc(C(N)=O)c(Nc2ccc(N3CCC(N4CCN(C)CC4)CC3)c(OC)c2)nc1NC1CCOCC1,,male Sprague-Dawley rat,"oral, 10 mg/kg",MRT(0-t),19.5 h
COc1nc(-c2cc(C)c(N[C@@H](C)c3cc(F)cc(F)c3)nn2)ccc1-n1cnc(C)c1,,male Sprague-Dawley rat,"oral, 5 mg/kg, single dose",MRT(0-t),6.87 h
Cc1nc(Nc2ncc(C(=O)Nc3c(C)cccc3Cl)s2)cc(N2CCN(CCO)CC2)n1,,female Sprague-Dawley rat,"intravenous, 5 mg/kg",MRT,3.78 h
CCc1cc(C(=O)NC)c2nccc(N3CCc4c(cc(Cn5ccnc5)cc4-c4cn(C)nc4C(F)(F)F)C3=O)c2c1,,male Sprague-Dawley rat,"oral, 100 mg/kg, single dose",MRT(0-inf),3.8 h
CNCc1cc(-c2ccccc2F)n(S(=O)(=O)c2cccnc2)c1,,Sprague-Dawley rat,"oral, 10 mg/kg",MRT(0-t),2.43 h
